Test results reported in publication PMC4492651 (Drug Design, Development and Therapy, 2015).
Where two headings read alike, the source gives them in different places.

Key:
[1] = system: carrageenan-induced thrombosis; assay: Model of carrageenan-induced thrombosis; format: in vivo, KM mice; settings: n=10; for Black tail length (cm) 24 hours / Black tail occurrence (%) 24 hours: 24 hours after carrageenan; for Black tail length (cm) 24 hours / Black tail length (cm) 48 hours: mean ± SD; for Black tail length (cm) 48 hours / Black tail occurrence (%) 48 hours: 48 hours after carrageenan
[2] = system: GSH-Px, SOD, NO and MDA in brain tissue; assay: Antioxidant stress activity in vivo after I/R; set-up: species or system Sprague Dawley rats; settings: I/R rats; for content of SOD in comparison with the model group: 3d 10, 20 and 50 mg/kg, NBP 20 mg/kg, Eda 3.0 mg/kg
Procedure, shortened: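 Male Sprague Dawley rats underwent filament MCAO, 2 h occlusion then reperfusion. Test compound (10, 20, 50 mg/kg; model vehicle oil) given ip 15 min after MCAO onset. At 24 h reperfusion, under chloral hydrate, brains were rinsed in cold saline; ischemic core and penumbra were separated and stored at −70°C. After protein assay, T-SOD and GSH-Px activities, MDA and NO were measured by kits. n=10, mean ± SD, ANOVA/Newman–Keuls.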

[3] = system: transient middle cerebral artery occlusion; set-up: species or system Sprague Dawley rats; settings: rat, in vivo, ip
HT22 cells = assay: H2O2-induced cytotoxicity in HT22 cells; format: cell-based, murine; settings: Mus musculus, HT-22, read-out: H2O2-treated HT22 viability percentage
Procedure, shortened: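 Murine HT22 cells in DMEM with 10% newborn calf serum, 37°C, 5% CO2. Seeded at 20,000 cells/well and grown 24 h. Pretreated in quadruplicate with test compound (10–100 µM) for 2 h, exposed to 500 µM H2O2 for 1 h, then given fresh medium for 12 h. Viability by MTT. Four separate experiments, mean ± SD.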

[4] = 50 mg/kg by gavage daily for 2 days
[5] = 3 mg/kg by gavage daily for 2 days

Compound | Black tail length (cm) 24 hours [1, 4] | Black tail occurrence (%) 24 hours [1, 4] | Black tail length (cm) 48 hours [1, 4] | Black tail occurrence (%) 48 hours [1, 4] | NO activity ([2]; 20 mg/kg, 24 hours postreperfusion, model 1.51) | content of SOD in comparison with the model group [2] | infarct size reduced by ([3]; 20 mg/kg) | viability at 100 µM (HT22 cells) | levels of GSH-Px activity vs model animals ([2]; ischemic core, 3d 50 mg/kg, Eda 3 mg/kg) | infarct size reduced by ([3]; 3 mg/kg) | Black tail length (cm) 24 hours [1, 5] | Black tail occurrence (%) 24 hours [1, 5] | Black tail length (cm) 48 hours [1, 5] | Black tail occurrence (%) 48 hours [1, 5]
CC(=O)Oc1ccccc1C(=O)O [ASP, aspirin] | 1.5±0.5 cm | 30% | 2.4±0.6 cm | 40% | – | – | – | – | – | – | – | – | – | –
CCCCC1OC(=O)c2ccccc21 (centres unmarked) [NBP, 3-n-butylphthalide] | 3.1±0.3 cm | 30% | 3.5±0.5 cm | 50% | 0.92 U/mg | increased | 26.19% | 71.5% | – | – | – | – | – | –
CC1=NN(c2ccccc2)C(=O)C1 [Eda, edaravone] | – | – | – | – | – | increased | – | 69.9% | significantly higher | 69.65% | 4.6±1.7 cm | 70% | 4.5±1.8 cm | 80%
